Results reported in ChEMBL document CHEMBL4261588, “Breathing new life into West Nile virus therapeutics; discovery and study of zafirlukast as an NS2B-NS3 protease inhibitor” (Eur J Med Chem, 2018).
The source made the active and inactive calls. No cut-off for these calls is given here.

Assays:
West Nile virus [1] = experiment: Inhibition of West Nile virus NS2B-NS3 protease at 60 uM using Mca-KKR-GDap(DNP)AK-NH2 as substrate measured every 30 secs for 20 mins by FRET assay
[2] = Inhibition of West Nile virus NS2B-NS3 protease using Mca-KKR-GDap(DNP)AK-NH2 as substrate measured every 30 secs for 20 mins by FRET assay
Method in brief: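 FRET read-out: protease cleavage of a peptide carrying a fluorophore and a quencher on either side of the cleavage site raises fluorescence in proportion to enzyme activity. IC50 is taken as the inhibitor concentration that lowers enzymatic activity by 50%.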

West Nile virus [3] = experiment: Inhibition of West Nile virus NS2B-NS3 protease using Mca-KKR-GDap(DNP)AK-NH2 as substrate measured every 30 secs for 5 mins in presence of CHAPS by FRET assay
Method in brief: (§1)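 Aggregation counter-screen run in the FRET protease assay, with inhibition followed across a range of detergent concentrations (0-0.2 %) of CHAPS and of Brij35.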

West Nile virus [4] = experiment: Mixed inhibition of West Nile virus NS2B-NS3 protease using Mca-KKR-GDap(DNP)AK-NH2 as substrate measured every 30 secs for 10 mins by Lineweaver-burk plot analysis
West Nile virus [5] = experiment: Inhibition of West Nile virus NS2B-NS3 protease using Mca-KKR-GDap(DNP)AK-NH2 as substrate measured every 30 secs for 5 mins in presence of Brij35 by FRET assay; method in brief: as §1

Structure (SMILES) | inhibition (West Nile virus [1]) [%] | also measured
COc1cc(C(=O)NS(=O)(=O)c2ccccc2C)ccc1Cn1ccc2cc(NC(=O)OC3CCCC3)ccc21 | 79 | 
COc1cc(C(=O)NS(=O)(=O)c2ccccc2C)ccc1Cc1cn(C)c2ccc(NC(=O)CC3CCCC3)cc12 | 33 | 
Cc1ccccc1S(=O)(=O)NC(=O)c1ccc(Cc2cn(C)c3ccc(NC(=O)OC4CCCC4)cc23)cc1 | 64 | 
COC(=O)c1ccc(Cn2ccc3cc(NC(=O)OC4CCCC4)ccc32)c(OC)c1 | 5 | 
COC(=O)c1ccc(Cc2cn(C)c3ccc(NC(=O)OC4CCCC4)cc23)c(OC)c1 | 12 | 
COc1cc(C(=O)NS(=O)(=O)c2ccccc2)ccc1Cc1cn(C)c2ccc(NC(=O)OC3CCCC3)cc12 | 81 | 
Cn1ccc2cc(NC(=O)OC3CCCC3)ccc21 | 6 | 
COc1cc(C(=O)NS(=O)(=O)c2ccccc2C)ccc1Cc1cccc(NC(=O)OC2CCCC2)c1 | 30 | 
COc1cc(C(=O)NS(=O)(=O)c2ccccc2C)ccc1Cc1cn(C)c2ccc(NC(=O)Oc3ccccc3)cc12 | 92 | IC50 [2]: 22 µM
Cc1ccccc1S(=O)(=O)NC(=O)c1ccc(NC(=O)OC2CCCC2)cc1 | 4 | 
COc1cc(C(=O)NS(=O)(=O)c2ccccc2C)ccc1Cc1cn(C)c2ccc(NC(=O)OC3CCCC3)cc12 [ZAFIRLUKAST] |  | inhibition (West Nile virus [3]): Active; inhibition (West Nile virus [4]): Active; IC50 [2]: 32 µM; inhibition (West Nile virus [5]): Active
COc1cc(C(=O)NCc2ccccc2)ccc1Cc1cn(C)c2ccc(NC(=O)OC3CCCC3)cc12 | 5 | 
CCOC(=O)Nc1ccc2c(c1)c(Cc1ccc(C(=O)NS(=O)(=O)c3ccccc3C)cc1OC)cn2C | 12 | 
